High-throughput results from PubChem.
The list is not random: actives were taken first. Their share in the collection is about 1.7%.
RanGTP-Impb inh: disruptors of Ran-importin-beta complex formation – biochemical, FRET, CFP-Ran, YFP-importin-beta, homogeneous, primary screen. cell-free CFP-Ran/YFP-importin-beta FRET ratio. AID 2216. 300,000 compounds, 1.1% hits. inhibition, % (no concentration beside the values);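 active means more than half of the replicate wells show a fall in the fluorescence ratio signal beyond about 16%, limit read from the data, passing the limit was not always enough; inconclusive means exactly half of the replicate wells pass the set limit; inactive means fewer than half of replicates pass the limit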
Runt-SMMHC FRET: inhibitors of human RUNX1 Runt domain binding to CBFb-SMMHC | Q01196+Q13951 | Cerulean-Runt/Venus-CBFb-SMMHC FRET ratio 530/480, 1 h | inhibition, % at 20 µM | 220,000 compounds, 0.74% hits;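 active means mean inhibition across duplicate retests at 20 µM reaching about 50%, limit read from the data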;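 further: inhibitors lower the FRET ratio by blocking Runt binding to CBFb-SMMHC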
Target sequence (Q01196 whole entry, looked up, the tested form may be a part): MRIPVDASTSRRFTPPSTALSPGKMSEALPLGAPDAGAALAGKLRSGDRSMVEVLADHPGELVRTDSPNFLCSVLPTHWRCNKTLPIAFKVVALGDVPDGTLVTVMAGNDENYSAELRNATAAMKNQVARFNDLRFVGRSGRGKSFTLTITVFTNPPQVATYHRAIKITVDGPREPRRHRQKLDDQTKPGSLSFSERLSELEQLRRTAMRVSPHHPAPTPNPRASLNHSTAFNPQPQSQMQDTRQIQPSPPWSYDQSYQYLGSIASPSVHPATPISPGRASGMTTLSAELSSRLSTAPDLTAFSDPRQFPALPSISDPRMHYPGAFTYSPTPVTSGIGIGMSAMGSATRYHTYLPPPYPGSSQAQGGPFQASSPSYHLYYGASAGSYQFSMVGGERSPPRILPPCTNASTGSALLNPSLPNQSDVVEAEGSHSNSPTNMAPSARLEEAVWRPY
Target sequence (Q13951 whole entry, looked up, the tested form may be a part): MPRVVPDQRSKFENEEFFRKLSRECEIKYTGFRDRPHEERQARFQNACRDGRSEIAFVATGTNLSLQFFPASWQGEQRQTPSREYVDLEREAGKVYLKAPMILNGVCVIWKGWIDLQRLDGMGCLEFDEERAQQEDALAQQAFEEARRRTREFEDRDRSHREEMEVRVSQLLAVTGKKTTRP
Runt-CBFb FRET: blocks binding of human RUNX1 Runt domain to CBFb | Cerulean-Runt/Venus-CBFb FRET ratio 530/480, 1 h | inhibition, % at 20 µM | 220,000 compounds, 0.46% hits | AID 1496;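 active means inhibition over about 50% at 20 µM in the single-dose screen, limit read from the data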
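Buffer or medium: Tris pH 7.5 buffer with BSA. Assay system: Cerulean-labeled Runt domain protein. Amount: each fluorescent fusion protein 100 nM. Read-out basis: loss of energy transfer signal. Incubation: 1 h compound exposure, room temperature. Probe or stimulus: Venus-CBFb binding partner, 100 nM. Detection: FRET, excitation 422 nm, emission at 530 and 480 nm.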
Vif imaging: HIV Vif inhibition; HEK293T cells, Vif self-association by quenched fluorescence, imaging, 24 h; inhibition, % at 7.49 µM; 340,000 compounds, 0.35% hits; AID 602346; in the data active means inhibition above about 50%, passing the limit was not always enough; inconclusive means no clear call, values can overlap the other calls; inactive means below about 31%
Rce1 inhib: yeast Ras-converting enzyme inhibition | Q03530 | yeast membranes, quenched prenylated peptide cleavage fluorescence | calls only | 290,000 compounds, 0.27% hits | AID 2563;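 active means fall in fluorescence gain of 50% or more versus controls, with final raw signal at or below 3038400; inconclusive means same 50% fall but final raw signal above 3038400; inactive means fall in fluorescence gain under 50%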
Runt-CBFb TRFRET: Runt-CBFb binding inhibition; shares compounds with Runt-CBFb FRET; TR-FRET RUNX1 Runt domain-CBFb binding; inhibition, % at 20 µM; 480 compounds, 20% hits; AID 1502; in the data active means inhibition above about 40%
Numbers stand for hits; – = inactive; ? = inconclusive; · = no result shown; + = active, no number.

SMILES	RanGTP-Impb inh	Runt-SMMHC FRET	Runt-CBFb FRET	Vif imaging	Rce1 inhib	Runt-CBFb TRFRET
O=C(O)c1ccccc1C(=O)Nc1n[nH]c(=S)s1	–	–	53.5	–	–	–
CN1CCc2c(sc3c2C(=O)NC(c2cccs2)N3)C1 (stereo unspecified)	117.8	77.6	61.5	79.8	–	–
CCC(=O)NC(=S)NNC(=O)c1ccccc1[N+](=O)[O-]	–	–	50.9	–	–	–
CCN(CC)S(=O)(=O)c1ccc2[nH]c(=O)c3ccccc3c2c1	–	·	·	–	–	·
O=C1CCC([N+](=O)[O-])C(C2CC=CCC2)N1 (stereo unspecified)	–	·	·	–	–	·
Cc1cccn2c(=O)c3cc(C(=O)O)n(C)c3nc12	–	–	–	–	–	·
CC1(C)C(N(O)C(=O)Nc2ccccc2)N(c2cccc(Cl)c2)C(=O)N1O (stereo unspecified)	–	–	53.0	–	·	–
O=C(NCc1ccccc1)c1cc(C2CCCN(S(=O)(=O)c3cccc4cccnc34)C2)on1 (stereo unspecified)	·	·	·	–	·	·
Cc1cc2c(cc(C(=O)OC(C)C(=O)NCc3ccccc3)n2C)o1 (stereo unspecified)	·	·	·	–	·	·
Cc1ccc(NS(=O)(=O)c2c(C)[nH]c(C)c2C(=O)N2CCCCC2)cc1Cl	–	·	·	–	–	·
CN(C)c1oc(/C=C/c2ccccc2)nc1C#N	–	122.2	62.8	–	–	–
Cc1cc(C)nc(SCNC(=O)c2ccc(F)cc2)n1	–	–	53.3	–	–	–
CCN(CC)C(=O)c1nc[nH]c1C(=O)O[C@@H](C)c1ccccc1	·	·	·	–	·	·
CCCCc1c(C)c(C#N)c2nc3ccccc3n2c1Nc1c(C)n(C)n(-c2ccccc2)c1=O	20.5	65.1	52.8	–	–	–
COc1ccc(C2(c3ccc(OC)cc3)NC(=O)N(CC(=O)NC3CCS(=O)(=O)C3)C2=O)cc1 (stereo unspecified)	·	·	·	–	·	·
COc1ccc(-n2nnnc2Sc2ccc(S(=O)(=O)N3CCOCC3)cn2)cc1	–	–	57.1	–	–	–
CNC[C@H](NC[C@@H](NCCCc1ccccc1)c1ccccc1)[C@H](C)O	–	·	·	–	–	·
NS(=O)(=O)c1cc(C(=O)OCC(=O)Nc2ccc(N3CCCCC3)cc2)ccc1Cl	–	–	81.4	·	–	–
Cc1ccc(C(=O)NC(=S)N2CCCCCC2)cc1	·	·	·	–	·	·
CCOC(=O)CC(=O)CSc1nc(CC)c(C)cc1C#N	–	–	52.8	–	–	–
C(=C\c1ccccc1)/CN1CCN(C(c2nnnn2Cc2ccccc2)C2CC2)CC1 (stereo unspecified)	·	·	·	–	·	·
O=c1cc(O)c2sc(Nc3cccc(C(F)(F)F)c3)nc2[nH]1	–	–	59.6	–	–	–
O=C(NNC1=C(C(=O)C(F)(F)F)CCC1)c1ccc(Cl)cc1	–	–	77.2	–	–	–
CCNC(=O)CCSc1nc(C)cc(C)n1	–	–	50.5	–	–	–
Cn1c(=O)nc2n(Cc3ccccc3)c3ccccc3cc-2c1=O	121.4	82.3	89.9	–	–	–
SMILES	RanGTP-Impb inh	Runt-SMMHC FRET	Runt-CBFb FRET	Vif imaging	Rce1 inhib	Runt-CBFb TRFRET
O=c1cc(O)c2sc(Nc3ccc(F)cc3)nc2[nH]1	–	–	55.9	–	–	–
CC1=N/C(=C\c2ccc(OC(C)C)cc2)C(=O)N1c1ccc(C(=O)O)cc1	–	–	–	–	·	·
Nc1c(S(=O)(=O)c2ccccc2)c2nc3ccccc3nc2n1CCN1CCOCC1	–	–	–	–	–	·
CCCCCCc1cc2cc(C(=O)Nc3ccc(OC)cc3)c(=O)oc2cc1O	40.7	–	65.3	–	–	–
CN(C)c1oc(-c2ccccc2)nc1C#N	–	–	–	–	–	·
Cc1cc(C)c(C#N)c(N2CCN(C(=O)C3COc4ccccc4O3)CC2)n1 (stereo unspecified)	·	·	·	–	·	·
COc1ccc(C2C(C#N)=C(N)N(Nc3ccccc3)C3=C2C(=O)CC(C)(C)C3)cc1C (stereo unspecified)	–	101.5	61.5	?	–	–
COc1ccccc1NC(=O)CCNS(=O)(=O)c1ccc2c(c1)CCN2C(C)=O	–	·	·	–	–	·
Cc1ccc(N2C(=O)C(Cl)=C(N3CCOCC3)C2=O)cc1Cl	–	53.6	64.8	–	–	–
NS(=O)(=O)c1ccc(NC(=S)Nc2ccc(S(=O)(=O)Nc3nccs3)cc2)cc1	·	·	·	–	·	·
O=c1[nH]c2ccccc2nc1/C=C/c1ccc(O)cc1	?	–	–	?	–	·
CCC(C)(C)n1nnnc1C(c1ccc2ncccc2c1)N1CCN(c2ccc(O)cc2)CC1 (stereo unspecified)	–	–	53.6	–	–	–
COc1cccc(C(=O)NCC2CCCN(C(=O)c3ccc(C=O)cc3)C2)c1OC (stereo unspecified)	–	·	·	·	–	·
O=C(CSc1ncnc2ccccc12)c1cccs1	–	90.2	53.6	–	–	–
N#CC1(C#N)COC23CCCCC2C1(C#N)C(=N)O3 (stereo unspecified)	30.5	80.4	63.1	–	–	–
COc1cc(/C=N/N2C(=O)CSC2=S)ccc1O	–	–	–	–	–	·
Cc1ccc2c(NC(=O)c3ccc(Br)o3)cccc2n1	?	·	·	–	–	·
Cc1ccc(C)c(N2CCN(C(=O)c3ccc(NC4=NC5CS(=O)(=O)CC5S4)cc3)CC2)c1 (stereo unspecified)	–	·	·	–	–	·
CCCC(C(=O)NC1CCCC1)N(C(=O)Cn1nnc(-c2ccc(C)o2)n1)c1ccccc1OC (stereo unspecified)	–	–	53.1	–	–	–
O=C(c1ccccc1)c1ccccc1N1C(=O)C=CC1=O	–	69.9	64.4	–	·	–
CCc1ccc(-c2ccc(C(=O)O)c(C)n2)cc1	–	–	–	·	–	·
O=C(NCc1ccccc1)c1cc(C2COCCN2C(=O)OCCF)on1 (stereo unspecified)	·	·	·	–	·	·
Cc1c(Cl)ccc(S(=O)(=O)N2CCN=C2c2ccccc2)c1Cl	–	–	–	–	–	·
COCCCNC(=O)c1c(N)n(/N=C/c2ccccn2)c2nc3ccccc3nc12	–	–	–	–	–	·
CN(C(=O)c1ccccn1)c1nnc(-c2cccnc2)s1	·	–	82.1	–	·	–
SMILES	RanGTP-Impb inh	Runt-SMMHC FRET	Runt-CBFb FRET	Vif imaging	Rce1 inhib	Runt-CBFb TRFRET
COc1c(O)ccc(/C=C(\C#N)c2nc3ccccc3[nH]2)c1[N+](=O)[O-]	19.9	100.1	73.7	–	–	–
Cc1cccc(N2CCc3c2nc2ccc(Br)cc2c3N)c1	–	–	57.1	·	+	–
COc1ccc([C@H]2N[C@]3(CCCN(Cc4cccn4C)C3=O)[C@H]3C(=O)N(Cc4ccccc4)C(=O)[C@@H]23)cc1	·	·	·	–	·	·
CNC(=O)/C(C#N)=C/c1c(N2CC(C)OC(C)C2)nc2ccccn2c1=O (stereo unspecified)	?	120.7	94.2	–	–	–
Cc1ccccc1-c1nnn(Cc2cccc(S(=O)(=O)N3CCOCC3)c2)n1	·	·	·	–	·	·
COc1ccccc1CCn1c(N)c(C#N)c2nc3ccccc3nc21	56.4	140.0	80.3	–	–	–
Cc1c(Nc2c3ccccc3nc3ccccc23)c(=O)n(-c2ccccc2)n1C	56.0	–	114.2	–	–	–
Cc1c(Nc2nc3ccccc3nc2N2CCN(c3ccccc3)CC2)c(=O)n(-c2ccccc2)n1C	–	–	–	–	–	·
